The values that follow come from ChEMBL document CHEMBL1125821, “Pyrimido[5,4-b]indole derivatives. 1. A new class of potent and selective alpha 1 adrenoceptor ligands” (J Med Chem, 1991).

Test [1] has as its target T1, 5-hydroxytryptamine receptor 1A (Rattus norvegicus, UniProt P19327).
T1 sequence (P19327 whole entry): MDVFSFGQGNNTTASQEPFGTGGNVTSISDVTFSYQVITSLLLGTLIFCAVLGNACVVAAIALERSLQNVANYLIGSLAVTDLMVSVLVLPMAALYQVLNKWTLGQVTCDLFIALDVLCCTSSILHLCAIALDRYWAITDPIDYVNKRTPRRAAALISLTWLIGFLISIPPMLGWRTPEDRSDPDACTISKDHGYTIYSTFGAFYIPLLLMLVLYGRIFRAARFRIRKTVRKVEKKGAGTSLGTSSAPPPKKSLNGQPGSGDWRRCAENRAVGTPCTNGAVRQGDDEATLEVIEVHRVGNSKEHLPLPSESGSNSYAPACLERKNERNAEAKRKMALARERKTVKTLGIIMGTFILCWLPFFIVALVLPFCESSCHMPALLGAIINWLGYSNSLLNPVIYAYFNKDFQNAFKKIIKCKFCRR
Description: Binding affinity for 5-hydroxytryptamine 1A receptor measured by displacing [3H]8-OH-DPAT from rat cortical membranes. The method in brief: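 Rat hippocampus or cortex membranes; 1 nM [3H]-8-OH-DPAT; nonspecific binding set with 1 μM serotonin. Incubated with competing drug 45–60 min at 37 °C in buffer, then vacuum-filtered on glass-fiber filters and washed with ice-cold buffer. IC50 from nonlinear fit of competition curves, mean of 3–7 experiments. Ki by Cheng–Prusoff.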

For test [2], the target named is T2, Adrenergic receptor alpha-2 (Homo sapiens, UniProt P08913+P18825+P18089).
T2 sequence (P08913 whole entry): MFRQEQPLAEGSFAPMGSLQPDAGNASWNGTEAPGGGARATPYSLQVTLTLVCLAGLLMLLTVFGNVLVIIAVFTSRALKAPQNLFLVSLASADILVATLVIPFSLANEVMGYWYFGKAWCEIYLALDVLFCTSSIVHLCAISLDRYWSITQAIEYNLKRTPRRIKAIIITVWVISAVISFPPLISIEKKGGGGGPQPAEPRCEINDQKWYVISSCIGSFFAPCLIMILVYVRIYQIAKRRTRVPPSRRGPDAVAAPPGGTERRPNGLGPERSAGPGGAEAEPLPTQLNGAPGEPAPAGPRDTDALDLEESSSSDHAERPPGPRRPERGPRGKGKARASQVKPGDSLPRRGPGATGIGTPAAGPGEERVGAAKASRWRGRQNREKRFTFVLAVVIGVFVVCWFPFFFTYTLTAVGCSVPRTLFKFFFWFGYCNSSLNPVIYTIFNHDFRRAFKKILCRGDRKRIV
T2 sequence (P18825 whole entry): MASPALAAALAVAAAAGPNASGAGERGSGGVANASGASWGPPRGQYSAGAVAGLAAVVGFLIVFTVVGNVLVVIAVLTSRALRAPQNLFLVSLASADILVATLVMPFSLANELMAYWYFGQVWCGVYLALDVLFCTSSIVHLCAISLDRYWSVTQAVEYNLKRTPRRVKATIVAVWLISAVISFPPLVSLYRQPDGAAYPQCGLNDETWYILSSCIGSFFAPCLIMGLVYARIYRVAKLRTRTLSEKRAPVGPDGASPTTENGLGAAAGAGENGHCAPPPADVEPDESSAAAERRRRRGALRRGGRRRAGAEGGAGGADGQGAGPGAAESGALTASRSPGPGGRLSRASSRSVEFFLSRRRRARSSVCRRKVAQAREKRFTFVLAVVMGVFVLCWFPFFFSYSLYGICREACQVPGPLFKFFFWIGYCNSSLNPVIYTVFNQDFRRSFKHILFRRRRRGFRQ
T2 sequence (P18089 whole entry): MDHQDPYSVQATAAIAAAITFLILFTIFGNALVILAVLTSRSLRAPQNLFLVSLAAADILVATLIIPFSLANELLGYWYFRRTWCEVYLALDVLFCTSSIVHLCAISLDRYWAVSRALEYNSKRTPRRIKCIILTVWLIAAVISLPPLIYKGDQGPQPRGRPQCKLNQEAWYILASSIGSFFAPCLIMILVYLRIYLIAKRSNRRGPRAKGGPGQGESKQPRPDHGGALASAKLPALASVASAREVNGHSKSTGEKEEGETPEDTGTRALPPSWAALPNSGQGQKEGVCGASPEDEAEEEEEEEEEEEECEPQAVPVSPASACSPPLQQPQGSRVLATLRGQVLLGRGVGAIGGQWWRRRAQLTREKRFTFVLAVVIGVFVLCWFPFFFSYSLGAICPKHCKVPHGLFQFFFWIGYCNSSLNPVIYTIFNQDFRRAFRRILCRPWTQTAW
The experiment in a line: Binding affinity towards Alpha-2 adrenergic receptor in human platelet membranes using [3H]yohimbine. It is filed as cell membranes. The method in brief:
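Human platelet membranes, [3H]yohimbine 3.5 nM; nonspecific binding defined by 100 μM phentolamine. Competition run 45–60 min at 37 °C, stopped by rapid vacuum filtration over glass-fiber filters and ice-chilled buffer washes. IC50 by nonlinear regression, mean of three to seven experiments; converted to Ki with the Cheng–Prusoff equation.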

In test [3] the target is T3, Alpha-1A adrenergic receptor (Rattus norvegicus, UniProt P43140).
T3 sequence (P43140 whole entry): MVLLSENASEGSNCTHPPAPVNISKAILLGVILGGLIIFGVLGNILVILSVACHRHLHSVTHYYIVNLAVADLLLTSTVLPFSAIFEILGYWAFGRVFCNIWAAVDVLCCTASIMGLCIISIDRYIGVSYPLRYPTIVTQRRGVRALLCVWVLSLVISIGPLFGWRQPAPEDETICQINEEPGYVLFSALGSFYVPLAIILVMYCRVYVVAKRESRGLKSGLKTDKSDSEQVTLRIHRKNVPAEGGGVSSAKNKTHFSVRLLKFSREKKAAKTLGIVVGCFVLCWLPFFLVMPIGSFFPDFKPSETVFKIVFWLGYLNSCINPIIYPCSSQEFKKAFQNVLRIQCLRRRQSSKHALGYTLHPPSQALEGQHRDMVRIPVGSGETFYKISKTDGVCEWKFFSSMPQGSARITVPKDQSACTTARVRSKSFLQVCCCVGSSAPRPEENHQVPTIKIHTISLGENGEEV
The experiment in a line: Binding affinity for Alpha-1 adrenergic receptor measured by displacing [3H]prazosin from rat cortical membranes. A digest of the protocol: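 Rat cortex membranes labelled with 0.4 nM [3H]prazosin; 10 μM phentolamine defined nonspecific binding. Incubation with competing drugs 45–60 min at 37 °C, then vacuum filtration on glass-fiber filters with ice-chilled buffer wash. IC50 by nonlinear curve fitting (three to seven experiments); Ki via Cheng–Prusoff using KD 0.1 nM for [3H]prazosin.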

Test [4] concerns the target Beta-2 adrenergic receptor (Homo sapiens, UniProt P07550). Description: Binding affinity towards Beta-2 adrenergic receptor in human peripheral mononuclear leukocyte membranes using [125I]pindolol. A digest of the protocol: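 Membranes from human peripheral blood mononuclear leukocytes bound [125I]pindolol (100 pM); 1 μM (-)-propranolol gave nonspecific binding. 45–60 min at 37 °C with or without competitors, then rapid filtration through glass-fiber filters and ice-cold buffer wash. IC50 from nonlinear fitting over three to seven experiments; Ki by Cheng–Prusoff.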

Test [5] deals with T3, Alpha-1A adrenergic receptor. The experiment in a line: Binding affinity measured for alpha-1 adrenergic receptor by displacement of [3H]prazosin from rat cortical membranes. The test is classed as cell membranes, Membrane. Background: Displacement assays read how much labelled ligand stays bound in the presence of the test substance.
Test [6] addresses T1, 5-hydroxytryptamine receptor 1A.

Some results are limits rather than exact numbers.

Chain of Beta-2 adrenergic receptor (P07550 whole entry): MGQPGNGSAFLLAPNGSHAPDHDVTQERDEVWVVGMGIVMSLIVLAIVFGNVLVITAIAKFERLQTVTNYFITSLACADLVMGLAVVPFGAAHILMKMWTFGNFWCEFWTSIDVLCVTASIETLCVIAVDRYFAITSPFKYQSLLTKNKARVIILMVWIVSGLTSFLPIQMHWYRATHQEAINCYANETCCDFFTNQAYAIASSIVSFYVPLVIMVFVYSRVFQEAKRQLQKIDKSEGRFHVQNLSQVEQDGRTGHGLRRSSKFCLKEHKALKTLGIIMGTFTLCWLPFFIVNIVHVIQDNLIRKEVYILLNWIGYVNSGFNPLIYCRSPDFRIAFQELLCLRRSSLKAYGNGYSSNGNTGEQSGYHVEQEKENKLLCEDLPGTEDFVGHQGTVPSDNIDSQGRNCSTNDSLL

Take `COc1ccccc1N1CCN(CCn2c(=O)[nH]c3c([nH]c4ccccc43)c2=O)CC1`: the Ki is 50 nM in test [1], “>= 1000 nM” in test [2], 0.21 nM in test [3] and greater than 100000 nM in test [4].
In test [5], `CCN(CC)CCn1c(=O)[nH]c2c([nH]c3ccccc32)c1=O` displayed a Ki greater than 100000 nM.
For the molecule `O=c1[nH]c2c([nH]c3ccccc32)c(=O)n1CCN1CCN(c2ccccc2)CC1`, the Ki in test [1] was greater than 100000 nM; in test [2], greater than 100000 nM; in test [3] it was 1.8 nM; in test [4], greater than 100000 nM.
As for `COc1ccc(N2CCN(CCn3c(=O)[nH]c4c([nH]c5ccccc54)c3=O)CC2)cc1`, the Ki is greater than 100000 nM in test [1], greater than 100000 nM in test [2], greater than 5000 nM in test [3] and greater than 100000 nM in test [4].
`CN(C)CCn1c(=O)[nH]c2c([nH]c3ccccc32)c1=O` returned a Ki in test [5] greater than 100000 nM.
`CN(C)CCCn1c(=O)[nH]c2c([nH]c3ccccc32)c1=O` gave a Ki in test [5] greater than 100000 nM.
On to `COc1ccccc1N1CCN(CCn2c(=O)c3c(c4ccccc4n3C)n(C)c2=O)CC1`, for which the inhibition constant (Ki) in test [1] came to 1.5 nM; in test [2] it was 2215 nM; in test [3], 0.32 nM.
For `O=c1[nH]c2c([nH]c3ccccc32)c(=O)n1CCN1CCN(c2ccc(Cl)cc2)CC1`, the Ki was greater than 100000 nM in test [1], greater than 100000 nM in test [2], no less than 10000 nM in test [3] and greater than 100000 nM in test [4].
The molecule `O=c1[nH]c2c([nH]c3ccccc32)c(=O)n1CCN1CCOCC1` yielded a Ki in test [5] greater than 100000 nM.
As to `CCOC(=O)N1CCN(CCn2c(=O)[nH]c3c([nH]c4ccccc43)c2=O)CC1`, the Ki in test [5] was greater than 100000 nM.
In test [5], `O=c1[nH]c2c([nH]c3ccccc32)c(=O)n1CCN1CCCC1` yielded a Ki greater than 100000 nM.
On to `COc1ccccc1N1CCN(CCCn2c(=O)[nH]c3c([nH]c4ccccc43)c2=O)CC1`, for which the Ki in test [1] is 308 nM; in test [2] it was 55 nM; in test [3] it was 13 nM; in test [4] it was 1180 nM.
In the case of `O=c1[nH]c2c([nH]c3ccccc32)c(=O)n1CCN1CCCCC1`, in test [5], the inhibitory constant (Ki) was greater than 100000 nM.
Turning to `O=c1[nH]c2c([nH]c3ccccc32)c(=O)n1CCN1CCN(c2ccccc2Cl)CC1`, the Ki in test [1] was greater than 100000 nM; in test [2], greater than 100000 nM; in test [3], 0.53 nM; in test [4] it was greater than 100000 nM.
On to `CCN(CC)CCCn1c(=O)[nH]c2c([nH]c3ccccc32)c1=O`, for which the Ki in test [5] was greater than 100000 nM.
In test [3], `O=c1[nH]c2c([nH]c3ccccc32)c(=O)n1CCN1CCNCC1` came in with a Ki greater than 100000 nM.
Take `COc1ccccc1N1CCNCC1`: the Ki in test [1] was 281 nM; in test [5], 3510 nM.
Turning to `Clc1ccccc1N1CCNCC1`, the values for the Ki in test [6] and in test [5] were 226 nM and 710 nM, respectively.

What is called Ki is the dissociation constant of the complex between target and ligand, obtained from inhibition or displacement. A high value points to weaker binding.
